Kir21_inh = blocks the mouse Kir2.1 inward-rectifier potassium channel; P35561; HEK293-Kir2.1, FluxOR thallium flux fluorescence; stronger effect = lower value; B-score at 10 µM; 310,000 tested, 0.85% active; AID 1672;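 active = fluorescence ratio B-score at or below minus 3 SD of library scores, with starting-brightness B-score within 2 SD, cut at about -4.2 in these data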;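 note: channel flux triggered by added potassium and thallium sulfate stimulus; B-score of peak minus minimum fluorescence over baseline after thallium stimulus; more negative B-score means stronger Kir2.1 block with less thallium influx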
MrgX1_antagonist = human MrgX1 receptor antagonism, primary screen; 310,000 tested, 1.3% active; AID 588676; MRGX1-HEK293 calcium flux, Fluo-4, BAM8-22 antagonism; stronger effect = lower value; B-score at 10 µM; Q96LB2;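 active = calcium-response B-score plate-corrected more than 3 library SD below zero, starting fluorescence within 5 deviations, no agonist response on first addition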;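 note: peak minus trough fluorescence over baseline after final BAM8-22 challenge near maximal dose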
RGS4_pot = potentiators or activators of RGS4 | 310,000 tested, 0.92% active | HEK293 M3R/inducible RGS4, carbachol calcium flux Fluo4; stronger effect = lower value | AID 463111 | B-score at 10 µM;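 active = B-score of the integrated calcium signal more than 4 SD below the library mean, with starting fluorescence not abnormally high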;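 note: negative B-score means reduced calcium response which marks RGS4 activation or potentiation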
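Assay system: HEK293 FlpIn-TREx cells, stable M3R, doxycycline-inducible RGS4 / Probe or stimulus: carbachol, ECmax concentration / Times: overnight RGS4 induction, 30 min dye load 37 °C, 20 min compound RT / Signal: kinetic calcium fluorescence imaging with Fluo4-AM dye, 2 µM / Measure: Agonist-evoked peak-minus-minimum fluorescence over baseline, integrated ratio, B score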
MrgX1_agonist = activates human MrgX1 receptor signaling; B-score at 10 µM; AID 588627; MrgX1-HEK293 cells, Fluo-4 calcium fluorescence, agonist mode; stronger effect = higher value; Q96LB2; 310,000 tested, 0.44% active;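 active = calcium response B-score plate-corrected fluorescence ratio at least 3 library SD, with starting fluorescence B-score inside 5 SD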
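Test system: Stable human MrgX1 HEK293 cell line | Schedule: Overnight plating before 1 h dye loading | Read-out basis: Baseline-normalised fluorescence change ratio, B-scored | Detection: Kinetic calcium dye fluorescence, Fluo-4 NW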
MrgX1_PAM = human MrgX1 positive allosteric modulation, primary screen | MrgX1-HEK293, Fluo-4 calcium flux, FDSS; stronger effect = higher value | AID 588675 | B-score at 10 µM | 310,000 tested, 0.63% active | Q96LB2;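 active = plate-corrected calcium response at least 3 library SD above typical, normal starting fluorescence, not activating the receptor alone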;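 note: compound read alongside a low EC10 to EC30 dose of BAM8-22 agonist; peak minus trough fluorescence over baseline measured at the second addition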
RGS4_inh = inhibitors of human RGS4. HEK293 M3R/RGS4 inducible, Fluo-4 calcium flux; stronger effect = higher value; triggered by carbachol at its EC20. P49798. B-score at 10 µM. 310,000 tested, 0.45% active. AID 463165;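 active = B-score, a plate-corrected calcium signal, over three deviations above library mean, with baseline fluorescence within five deviations of library mean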;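 note: RGS4 expression induced by doxycycline in cells with stable M3 receptor; B-score is computed from the integrated fluorescence ratio over baseline after carbachol; higher B-score means a larger calcium signal and so more RGS4 inhibition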
Target sequence (P49798 whole entry, looked up): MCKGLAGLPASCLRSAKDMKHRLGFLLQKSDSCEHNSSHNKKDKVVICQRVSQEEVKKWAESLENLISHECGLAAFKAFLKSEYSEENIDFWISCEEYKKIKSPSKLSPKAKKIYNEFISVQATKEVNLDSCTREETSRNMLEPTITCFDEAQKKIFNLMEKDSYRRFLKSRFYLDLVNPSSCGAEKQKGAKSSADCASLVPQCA
RGS4_block_valid = RGS4 inhibitor validation; shares compounds with RGS4_inh; HEK293 M3R/RGS4, carbachol calcium Fluo-4 fluorescence; carbachol added at its EC20; 0 = buffer wells, 100 = carbachol control; 1,700 tested, 65% active; calcium response, % at 10 µM;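 active = duplicate-averaged calcium response above the buffer-only control mean plus 5 SD of those controls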;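 note: integrated fluorescence ratio F max minus min over baseline F0; higher response in RGS4-induced cells means RGS4 inhibition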
RGS4_uninduced = counter-screen for RGS4 inhibitors: effect in non-induced cells | activity (percent), % at 10 µM | shares compounds with RGS4_inh | AID 493000 | 1,900 tested, 20% active | HEK293 M3R non-induced, carbachol calcium Fluo-4; submaximal (EC20) carbachol stimulus; buffer wells 0%, carbachol control wells 100%; call rule not given here;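 note: RGS4 induction absent so cells express M3R without RGS4; higher means more calcium signal and flags a non-specific hit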
RGS4_inh_ctr2 = second counter-screen for RGS4 inhibitors: non-induced cells without carbachol; 1,900 tested, 22% active; shares compounds with RGS4_inh; HEK293 M3R/RGS4 non-induced, Fluo-4 calcium, no carbachol; normalised: buffer wells 0%, carbachol wells 100%; calcium response (agonist-mode artifact), % at 10 µM;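 active = duplicate-averaged calcium rise in uninduced cells above buffer wells' mean plus 5 SD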
* = called active by the depositor; i = inactive; . = not tested or not shown. The list is not random: actives were taken first. Their share in the collection is about 4.1%.

SMILES Kir21_inh MrgX1_antagonist RGS4_pot MrgX1_agonist MrgX1_PAM RGS4_inh RGS4_block_valid RGS4_uninduced RGS4_inh_ctr2
O=C(COC(=O)c1cccs1)c1ccc2c(c1)OCCO2 0.41 i i i i i . . .
Cc1ccc(NC(=O)C2CCN(c3ncnc4sc(C)c(C)c34)CC2)cc1S(=O)(=O)N(C)C 1.9 i i i i i . . .
C=CCn1c(O)c(C2=c3ccccc3=NC2=O)c2ccccc21 2.2 i i i i 5.6* 12%* 33%* 22%*
c1ccc2c(c1)oc1c(N3CCOCC3)ncnc12 -0.5 i i i i i . . .
O=C(CSc1cccc[n+]1[O-])Nc1cc2c(cc1Cl)C(=O)c1ccccc1C2=O -0.55 i i i i 12* 65%* i i
